An excerpt weighted towards active compounds, which were near 1.6% of everything screened.
PLC-beta3 inh – inhibitors of human phospholipase C beta3. 370,000 compounds, 0.18% hits. inhibition, % at 12.2 µM. Purified PLC-beta3, fluorogenic substrate, fluorescence. Q01970
sPLA2-III inh – Blocks human group III sPLA2 activity | 370,000 compounds, 0.56% hits | inhibition, % at 12.2 µM | QFRET BODIPY PC-A2 liposome hydrolysis, fluorescence | Q9NZ20;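 active means inhibition above mean plus 3 SD of compounds lying within the high and low control bounds, cut at about 19% in these data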
procasp3 activ – activates human procaspase-3 | P42574 | recombinant procaspase-3 D3A, Ac-DEVD-pNA absorbance 405 nm | activation, % at 8.5 µM | 330,000 compounds, 0.11% hits | AID 463141;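 active means activation above the mean of all tested compounds plus 3 SD, cut at about 21% in these data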
Target sequence (P42574 whole entry D9A/D28A/D175A): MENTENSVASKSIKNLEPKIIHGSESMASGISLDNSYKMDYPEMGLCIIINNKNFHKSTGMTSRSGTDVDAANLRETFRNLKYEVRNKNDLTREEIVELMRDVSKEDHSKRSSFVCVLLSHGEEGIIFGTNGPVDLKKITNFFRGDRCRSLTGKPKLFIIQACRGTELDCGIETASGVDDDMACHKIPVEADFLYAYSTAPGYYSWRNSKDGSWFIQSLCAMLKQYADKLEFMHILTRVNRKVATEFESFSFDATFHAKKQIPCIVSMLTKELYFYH
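Test system: Procaspase-3 D3A mutant, all three cleavage aspartates alanine | Dosing: Single dose, 8.5 µM nominal compound, 0.8% DMSO | Schedule: 1 h preincubation, 2 h reaction | Technique: 405 nm absorbance of p-nitroaniline, reads at 0 and 120 min | Repeats: One well per compound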
PLCg1 inh – PLC-gamma1 (human) inhibition, primary screen; P19174; purified PLC-gamma1, fluorogenic substrate, fluorescence; inhibition, % at 12.2 µM; 370,000 compounds, 0.84% hits; in the data active means inhibition above about 9.5%
proCasp7 act – counter-screen: procaspase-7 (human) activation | activation, % at 8.5 µM | 330,000 compounds, 0.093% hits | recombinant procaspase-7, Ac-DEVD-pNA absorbance 405 nm; D23A/D198A/D206A triple mutant, cannot self-cleave; scale: DMSO 0, 5 µM enzyme 100 | P55210;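 active means percent activation above the screen-wide mean plus 3 SD, cut at about 25% in these data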
Target sequence (P55210 whole entry D23A/D198A/D206A): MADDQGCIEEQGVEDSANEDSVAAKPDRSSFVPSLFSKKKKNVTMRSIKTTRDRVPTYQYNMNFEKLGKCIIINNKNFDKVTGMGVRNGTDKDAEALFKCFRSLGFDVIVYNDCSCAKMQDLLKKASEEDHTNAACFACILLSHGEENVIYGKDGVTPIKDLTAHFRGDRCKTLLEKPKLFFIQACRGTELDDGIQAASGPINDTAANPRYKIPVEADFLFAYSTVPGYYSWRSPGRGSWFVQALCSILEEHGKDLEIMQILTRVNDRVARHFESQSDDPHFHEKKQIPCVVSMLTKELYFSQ
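Material: Procaspase-7 triple mutant (PC-7 D3A) | Quantity: 2 µM procaspase-7 mutant as dispensed | Reagent: DEVD-pNA substrate | Times: 1 h preincubation, 2 h reaction | Technique: 405 nm absorbance of p-nitroaniline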
PLCg1 ctr – counter-screen for PLC-beta3 inhibitors: inhibitors of human PLC-gamma1 | shares compounds with PLCg1 inh | purified PLC-gamma1, fluorogenic substrate, fluorescence | inhibition, % at 12.3 µM | 3,300 compounds, 3.1% hits | AID 743258; in the data active means inhibition above about 9.5%
PLCb3 confirm – confirmation of human PLC-beta3 inhibitors; inhibition, % at 12.3 µM; 3,300 compounds, 1% hits; shares compounds with PLCg1 inh; purified PLC-beta3, fluorogenic substrate fluorescence
hGIII sPLA2 conf – human GIII-sPLA2 inhibition, confirmation. shares compounds with sPLA2-III inh. recombinant hGIII-sPLA2, BODIPY PC-A2 QFRET fluorescence. inhibition, % at 12.2 µM. 2,000 compounds, 34% hits;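 active means mean inhibition across triplicates above the hit cutoff set in the earlier primary screen, cut at about 19% in these data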
535nm interf – 535nm fluorescence interference, HGIII-sPLA2 counter-screen; shares compounds with sPLA2-III inh; BODIPY FL product fluorescence interference, QFRET; inhibition, % at 12.2 µM; 2,000 compounds, 8.5% hits; AID 743282;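 active means average inhibition above the solvent-only control mean plus 3 SD, cut at about 6% in these data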
BODIPY interf DR – counter-screen for HGIII-sPLA2 inhibitors: 535nm fluorescence interference, dose response | shares compounds with sPLA2-III inh | BODIPY FL product fluorescence interference, cell-free | IC50, µM | 240 tested, under 10 active | AID 743455;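 active means IC50 at or below 10 µM; inactive means IC50 above 10 µM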
Large screens that a line does not name were inactive (follow-up assays come after a bar, where shown). Unless noted, no stated cut-off is given here; in the data, active means inhibition above about 11%; inactive means the rest.

N#CC1c2ccccc2-n2nncc2CN1C(=O)CCc1ccccc1 (centres undefined)	none (no result: procasp3 activ, proCasp7 act)
COC(=O)C1=C(c2ccc(-c3ccccc3)c(F)c2)C[C@@H]2CC[C@H]1N2C(=O)NCc1ccco1	none
O=C1CN=C(c2ccccc2F)c2cc(Cl)ccc2N1	sPLA2-III inh 19 | hGIII sPLA2 conf inactive | 535nm interf inactive
Cc1c(N=Nc2c(O)n(C)c(=O)n(C)c2=O)c(=O)n(-c2ccccc2)n1C	sPLA2-III inh 19 | hGIII sPLA2 conf inactive | 535nm interf inactive
O=C(C[N+]12CCC(CC1)C(OC(=O)c1ccccc1)C2)c1ccc([N+](=O)[O-])cc1 (centres undefined)	sPLA2-III inh 22 | hGIII sPLA2 conf inactive | 535nm interf inactive
Cn1c(O)c(C=NCc2ccco2)c(=O)n(C)c1=O	none
Nc1ccccc1Cl	none
Cc1oc(-c2ccccc2Cl)nc1CN1C(=O)CN=C(c2ccccc2)c2ccccc21	PLC-beta3 inh 11, PLCg1 inh 9.6 | PLCg1 ctr inactive | PLCb3 confirm inactive
CCC(=NCc1ccco1)c1c(O)n(C)c(=O)n(C)c1=O	sPLA2-III inh 20 | hGIII sPLA2 conf inactive | 535nm interf inactive
COc1ccccc1N1CCN(Cc2ccc(F)cc2)CC1	none
C/C(=N\N(C)c1ccccc1)c1c(O)[nH]c(=O)[nH]c1=O	none
CCc1ccc(/C=C(/C#N)C(N)=S)cc1	sPLA2-III inh 24 | hGIII sPLA2 conf 29 | 535nm interf inactive | BODIPY interf DR inactive
COC(=O)C1=C(c2ccccc2OCc2ccccc2)C[C@@H]2CC[C@H]1N2C(=O)NC1CCN(Cc2ccccc2)CC1	none
c1ccc(-c2cc(-c3ccccc3)[n+](-c3ccccc3)c(-c3ccccc3)c2)cc1	none
Clc1ccc(NC2=NCCCS2)cc1Cl	none
COc1ccccc1N1CCN(Cc2ccc(Cl)cc2Cl)CC1	sPLA2-III inh 21 | hGIII sPLA2 conf inactive | 535nm interf inactive
CN(C)c1ccc(-[n+]2c(-c3ccccc3)cc(-c3ccccc3)cc2-c2ccccc2)cc1	sPLA2-III inh 22 (no result: procasp3 activ, proCasp7 act) | hGIII sPLA2 conf 27 | 535nm interf inactive
CCOP(=O)(OCC)C1(C(=O)O)CCCC1	sPLA2-III inh 24 | hGIII sPLA2 conf inactive | 535nm interf inactive
c1ccc(Cc2cnc(N3CCNCC3)nc2)cc1	sPLA2-III inh 25 (no result: procasp3 activ, proCasp7 act) | hGIII sPLA2 conf inactive | 535nm interf inactive
Cc1cccc(OP(N)(N)=O)c1C	none
CN1CCCN(C(=O)COc2ccc(F)cc2F)CC1	none
Cc1ccc(C(=O)N2CC2C)cc1 (centres undefined)	none (no result: procasp3 activ, proCasp7 act)
COc1ccc(NC(=S)NC(NC(=O)CF)C(Cl)(Cl)Cl)cc1[N+](=O)[O-] (centres undefined)	sPLA2-III inh 19 | hGIII sPLA2 conf inactive | 535nm interf inactive
C[C@]12CCC3C(CC[C@H]4C[C@H](O)CC[C@]34C)C1CC(=O)[C@@H]2O (some centres undefined)	none
COc1ccc(-c2ccc3c(c2)CN(CC(C)C)Cc2cnnn2-3)cc1	none (no result: procasp3 activ, proCasp7 act)
O=C1CC(c2ccccc2)CN1 (centres undefined)	sPLA2-III inh 24 | hGIII sPLA2 conf inactive | 535nm interf inactive
Cc1cc(C(=O)N=Nc2c(O)n(C)c3ccccc23)c(C)o1	sPLA2-III inh 23 | hGIII sPLA2 conf inactive | 535nm interf inactive
Cc1cc(Cl)nc(N)n1	PLCg1 inh 13 | PLCg1 ctr inactive | PLCb3 confirm inactive
O=c1[nH]c(=S)n(C2CC2)c(O)c1/C=N/Nc1ccccc1	sPLA2-III inh 22 | hGIII sPLA2 conf inactive | 535nm interf inactive
CC(=NCc1ccco1)c1c(O)n(C)c(=O)n(C)c1=O	PLCg1 inh 10 | PLCg1 ctr inactive | PLCb3 confirm inactive
Cc1cc(C)[n+](CCCC[n+]2c(C)cc(C)cc2C)c(C)c1	none
Cc1cccc(OCC(=O)N2CCN(Cc3ccc4c(c3)OCO4)CC2)c1	none
C=CCn1c(O)c(C(C)=NCCCN2CCOCC2)c(=O)[nH]c1=O	none
O=[N+]([O-])c1ccc(N2CCCC(C(F)(F)F)C2)c2ccncc12 (centres undefined)	none
COC(=O)C1=C(c2cccc(OCc3ccccc3)c2)C[C@@H]2CC[C@H]1N2C(=O)NCc1ccc2[nH]ccc2c1	none
Nc1ccc(-c2ccc(N)cc2)cc1	sPLA2-III inh 19 (no result: procasp3 activ, proCasp7 act) | hGIII sPLA2 conf inactive | 535nm interf inactive
Clc1cccc(N2CCNCC2)c1Cl	sPLA2-III inh 25 | hGIII sPLA2 conf inactive | 535nm interf inactive
CC1CC2(C)C(CCC3C2CCC2(C)C(OP(=O)(N4CC4)N4CC4)CCC32)CC1=O (centres undefined)	sPLA2-III inh 25 (no result: procasp3 activ, proCasp7 act) | hGIII sPLA2 conf inactive | 535nm interf inactive
c1ccc2c3c([nH]c2c1)CNCC3	sPLA2-III inh 24 | hGIII sPLA2 conf inactive | 535nm interf inactive
CC(=O)CC(=O)C1C(=O)N(C)C(=O)N(C)C1=O	PLCg1 inh 11 | PLCg1 ctr inactive | PLCb3 confirm inactive

High-throughput results deposited in PubChem by The Scripps Research Institute Molecular Screening Center.
